Assay results published in ChEMBL document CHEMBL1130100, “Stabilized analogs of thymopentin. 3. Evaluation of ketomethylene pseudopeptides for antiarthritic properties” (1997).
Several values for one entry are separate records, joined by “and”; a condition that tells them apart may be missing. Equal values may be shown once.

Key:
Format in all cases: functional
Mus musculus [1] = assay: On set and incidence of arthritis in the Mouse Type II collagen model following 0.5 mg/kg on day 30.
Method in brief: (§1)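 DBA/1 Lac mice sensitized with bovine type II collagen (100 μg) in Freund's complete adjuvant, ip boost (100 μg) on day 21. Freshly dissolved compound in sterile saline was given iv every second day, day 19 through day 40, groups of 12. A mouse was scored arthritic if erythema or edema was present on any digit, paw or appendage. Incidence reported as number positive of 12.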

Mus musculus [2] = assay: 68 Extent of paw swelling after treatment with thymopentin-5 (TP-5) compound in the Mouse Type II collagen arthritis at a dosage of 0.001 mg/kg on day 30
Method in brief: (§2)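 DBA/1 Lac mice immunized with bovine type II collagen (100 μg) in Freund's complete adjuvant at four to six back sites, then boosted ip (100 μg) on day 21. Dosing was iv in sterile saline every second day from day 19 through day 40, 12 mice per dose. Each hind paw was measured by caliper. Result given as % of untreated swelling after subtracting age-matched normal paw.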

Mus musculus [3] = assay: On set and incidence of arthritis in the Mouse Type II collagen model at 0.5 dose mg/kg on day 40,expressed as number of mice treated out of 12 tested; method in brief: as §1
Mus musculus [4] = assay: On set and incidence of arthritis in the Mouse Type II collagen model at 0.5 dose mg/kg on day 37, expressed as number of mice treated out of 12 tested; method in brief: as §1
Mus musculus [5] = assay: Extent of paw swelling after treatment with thymopentin-5 (TP-5) compound in the Mouse Type II collagen arthritis at a dosage of 0.001 mg/kg on day 30; method in brief: as §2
Mus musculus [6] = assay: On set and incidence of arthritis in the Mouse Type II collagen model at 0.5 dose mg/kg on day 44, expressed as number of mice treated out of 12 tested; method in brief: as §1
Mus musculus [7] = assay: On set and incidence of arthritis in the Mouse Type II collagen model at 0.5 dose mg/kg on day 37, expressed as ratio of number treated to that of control; method in brief: as §1
Mus musculus [8] = assay: On set and incidence of arthritis in the Mouse Type II collagen model at 0.5 dose mg/kg on day 44, expressed as ratio of number treated to that of control; method in brief: as §1
Mus musculus [9] = assay: Extent of paw swelling after treatment with thymopentin-5 (TP-5) compound in the Mouse Type II collagen arthritis at a dosage of 1.0 mg/kg on day 44; method in brief: as §2
Mus musculus [10] = assay: On set and incidence of arthritis in the Mouse Type II collagen model at 0.5 dose mg/kg on day 40, expressed as ratio of number treated to that of control; method in brief: as §1
Mus musculus [11] = assay: Extent of paw swelling after treatment with thymopentin-5 (TP-5) compound in mouse type II collagen arthritis at a dosage of 1.0 mg/kg on day 30; method in brief: as §2
Rattus norvegicus [12] = assay: extent of paw swelling following treatment with the compound in the rat adjuvant arthritis model observed on day 16 at 0.50 mg/kg dose; conditions: dose 0.5 mg/kg
Method in brief: (§3)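 Rat adjuvant arthritis with iv dosing every second day, starting 2 days before the adjuvant/antigen challenge. Initial doses ranged 0.05 to 0.50 mg/kg, eight rats per dose. Each hind paw was measured by caliper. Swelling minus age-matched normal paw, expressed as % of untreated animals.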

Mus musculus [13] = assay: On set and incidence of arthritis in the Mouse Type II collagen model at 0.5 dose mg/kg on day 40, expressed as number of mice treated out of 12 tested; method in brief: as §1
Rattus norvegicus [14] = assay: extent of paw swelling following treatment with the compound in the rat adjuvant arthritis model observed on day 19 at 0.50 mg/kg dose; conditions: dose 0.5 mg/kg; method in brief: as §3
Rattus norvegicus [15] = assay: extent of paw swelling following treatment with the compound in the rat adjuvant arthritis model observed on day 12 at 0.50 mg/kg dose; conditions: dose 0.5 mg/kg; method in brief: as §3
Mus musculus [16] = assay: Extent of paw swelling after treatment with thymopentin-5 (TP-5) compound in the Mouse Type II collagen arthritis at a dosage of 0.5 mg/kg on day 37; method in brief: as §2
Mus musculus [17] = assay: Extent of paw swelling after treatment with thymopentin-5 (TP-5) compound in the Mouse Type II collagen arthritis at a dosage of 0.5 mg/kg on day 44; method in brief: as §2
Mus musculus [18] = assay: On set and incidence of arthritis in the Mouse Type II collagen model at 0.5 dose mg/kg on day 40, expressed as ratio of number treated to that of control:12 animals tested; method in brief: as §1
Mus musculus [19] = assay: Extent of paw swelling after treatment with thymopentin-5 (TP-5) compound in the Mouse Type II collagen arthritis at a dosage of 0.5 mg/kg on day 40; method in brief: as §2
Mus musculus [20] = assay: Extent of paw swelling after treatment with thymopentin-5 (TP-5) compound in the Mouse Type II collagen arthritis at a dosage of 0.5 mg/kg on day 30; method in brief: as §2
Mus musculus [21] = assay: Extent of paw swelling after treatment with thymopentin-5 (TP-5) compound in the Mouse Type II collagen arthritis at 1 mg/kg on day 30.; method in brief: as §2
Mus musculus [22] = assay: Extent of paw swelling after treatment with thymopentin-5 (TP-5) compound in the Mouse Type II collagen arthritis at a dosage of 0.01 mg/kg on day 37; method in brief: as §2
Mus musculus [23] = assay: Extent of paw swelling after treatment with thymopentin-5 (TP-5) compound in the Mouse Type II collagen arthritis at a dosage of 0.01 mg/kg on day 30; method in brief: as §2
Mus musculus [24] = assay: Extent of paw swelling after treatment with thymopentin-5 (TP-5) compound in the Mouse Type II collagen arthritis at a dosage of 0.01 mg/kg on day 44; method in brief: as §2
Mus musculus [25] = assay: Extent of paw swelling after treatment with thymopentin-5 (TP-5) compound in the Mouse Type II collagen arthritis at a dosage of 0.501 mg/kg on day 40; conditions: dose 0.01 mg/kg; in the assay text read “0.01 mg/kg” for “0.501 mg/kg”; method in brief: as §2
Mus musculus [26] = assay: Extent of paw swelling after treatment with thymopentin-5 (TP-5) compound in the Mouse Type II collagen arthritis at a dosage of 1.0 mg/kg on day 37; method in brief: as §2
Mus musculus [27] = assay: Extent of paw swelling after treatment with thymopentin-5 (TP-5) compound in the Mouse Type II collagen arthritis at a dosage of 1.0 mg/kg on day 40; method in brief: as §2
Rattus norvegicus [28] = assay: extent of paw swelling following treatment with the compound in the rat adjuvant arthritis model observed on day 19 at 0.050 mg/kg dose; conditions: dose 0.05 mg/kg; method in brief: as §3
Rattus norvegicus [29] = assay: extent of paw swelling following treatment with the compound in the rat adjuvant arthritis model observed on day 12 at 0.050 mg/kg dose; conditions: dose 0.05 mg/kg; method in brief: as §3
Rattus norvegicus [30] = assay: extent of paw swelling following treatment with the compound in the rat adjuvant arthritis model observed on day 16 at 0.050 mg/kg dose; conditions: dose 0.05 mg/kg; method in brief: as §3
Rattus norvegicus [31] = assay: extent of paw swelling following treatment with the compound in the rat adjuvant arthritis model observed on day 19 at 0.075 mg/kg dose; method in brief: as §3
Rattus norvegicus [32] = assay: extent of paw swelling following treatment with the compound in the rat adjuvant arthritis model observed on day 12 at 0.075 mg/kg dose; method in brief: as §3
Rattus norvegicus [33] = assay: extent of paw swelling following treatment with the compound in the rat adjuvant arthritis model observed on day 16 at 0.075 mg/kg dose; method in brief: as §3
Mus musculus [34] = assay: On set and incidence of arthritis in the Mouse Type II collagen model at 0.5 dose mg/kg on day 30, expressed as ratio of number treated to that of control; method in brief: as §1

Structure (SMILES) | No. of mice (Mus musculus [1]) | No. of mice (Mus musculus [4]) | No. of mice (Mus musculus [6]) | No. of mice (Mus musculus [7]) | No. of mice (Mus musculus [8]) | No. of mice (Mus musculus [10]) | No. of mice (Mus musculus [13]) | No. of mice (Mus musculus [1]; 0.5 mg/kg) | other results
CCCC[C@@H](C(=O)N[C@@H](CC(=O)O)C(=O)N[C@H](C(=O)C[C@H](Cc1ccccc1)C(=O)O)C(C)C)N(C)C(=O)[C@@H](N)CCCN=C(N)N | 7 | 7 | 8 |  |  |  |  |  | Paw swelling (Mus musculus [2]): 90%; No. of mice (Mus musculus [3]): 7; Paw swelling (Mus musculus [5]): 90% and 43%
CCCC[C@H](NC(=O)[C@@H](N)CCCN=C(N)N)C(=O)N[C@@H](CC(=O)O)C(=O)C[C@H](C)C(=O)O | 8 |  |  | 11 | 12 | 11 |  |  | Paw swelling (Mus musculus [9]): 100%
CC(C)C(CC(=O)[C@H](CC(=O)O)NC(=O)C(CCCCN)NC(=O)[C@@H](N)CCCN=C(N)N)C(=O)NC(Cc1ccc(O)cc1)C(=O)O (stereo not given in full) | 8 |  |  | 11 | 12 | 12 |  |  | Paw swelling (Mus musculus [11]): 100%
CC(C)C(CC(=O)[C@H](CC(=O)O)NC(=O)C(CCCCN)N(C)C(=O)[C@@H](N)CCCN=C(N)N)C(=O)N[C@@H](Cc1ccccc1)C(=O)O (stereo not given in full) | 6 | 4 | 8 |  |  |  | 8 |  | Paw swelling (Mus musculus [11]; 1 mg/kg): 100% and 46% and 53%; Paw swelling (Rattus norvegicus [12]): 80%; Paw swelling (Rattus norvegicus [14]): 52%; Paw swelling (Rattus norvegicus [15]): 0%
CC(C)[C@H](NC(=O)[C@H](CC(=O)O)NC(=O)[C@H](CCCCN)NC(=O)[C@@H](N)CCCN=C(N)N)C(=O)C[C@@H](Cc1ccccc1)C(=O)O | 5 | 7 | 7 |  |  |  |  |  | Paw swelling (Mus musculus [16]): 100%; Paw swelling (Mus musculus [17]): 53%; No. of mice (Mus musculus [18]): 8; Paw swelling (Mus musculus [19]): 93%; Paw swelling (Mus musculus [20]): 100%
CCCCC(CC(=O)[C@@H](N)CCCN=C(N)N)C(=O)N[C@@H](CC(=O)O)C(=O)NC(C(=O)N[C@@H](Cc1ccccc1)C(=O)O)C(C)C (stereo not given in full) | 3 |  |  | 7 | 8 | 7 |  |  | Paw swelling (Mus musculus [21]): 100%
CC(C)[C@H](NC(=O)[C@H](CC(=O)O)NC(=O)[C@@H]1CCCN1C(=O)[C@@H](N)CCCN=C(N)N)C(=O)C[C@@H](Cc1ccccc1)C(=O)O (stereo in doubt; 1b-A) |  |  | 9 |  |  |  | 9 | 8 | Paw swelling (Mus musculus [22]): 72%; Paw swelling (Mus musculus [23]): 62%; Paw swelling (Mus musculus [24]): 47%; Paw swelling (Mus musculus [25]): 60%
CC(C)[C@H](NC(=O)[C@H](CC(=O)O)NC(=O)[C@@H]1CCCN1C(=O)[C@@H](N)CCCN=C(N)N)C(=O)C[C@@H](Cc1ccccc1)C(=O)O (stereo in doubt; 1b-B) |  | 9 | 11 |  |  |  | 10 | 6 | Paw swelling (Mus musculus [21]): 66%; Paw swelling (Mus musculus [9]): 53%; Paw swelling (Mus musculus [26]): 59%; Paw swelling (Mus musculus [27]): 42%
CCCC[C@H](NC(=O)[C@@H](N)CCCN=C(N)N)C(=O)N[C@@H](CC(=O)O)C(=O)N[C@H](C(=O)C[C@@H](Cc1ccccc1)C(=O)O)C(C)C (stereo in doubt; 1c-A) |  | 9 | 8 |  |  |  | 10 | 5 | Paw swelling (Rattus norvegicus [28]): 100%; Paw swelling (Rattus norvegicus [29]): 0%; Paw swelling (Mus musculus [24]; 0.01 mg/kg): 66% and 69% and 70% and 63%; Paw swelling (Rattus norvegicus [30]): 100%
CCCC[C@H](NC(=O)[C@@H](N)CCCN=C(N)N)C(=O)N[C@@H](CC(=O)O)C(=O)N[C@H](C(=O)C[C@@H](Cc1ccccc1)C(=O)O)C(C)C (stereo in doubt; 1c-B) |  | 11 | 12 |  |  |  | 11 | 8 | Paw swelling (Mus musculus [9]): 100%
CCCCC(CC(=O)[C@@H](N)CCCN=C(N)N)C(=O)N[C@@H](CC(=O)O)C(=O)NC(C(=O)C[C@H](C(=O)O)C(C)C)C(C)C (stereo in doubt; 1h-B) |  |  |  | 7 | 9 |  |  | 6 | Paw swelling (Rattus norvegicus [31]): 70%; Paw swelling (Rattus norvegicus [32]): 0%; Paw swelling (Rattus norvegicus [33]): 100%
CC(C)[C@H](CC(=O)[C@H](CC(=O)O)NC(=O)[C@H](CCCCN)NC(=O)[C@@H](N)CCCN=C(N)N)C(=O)N[C@@H](Cc1ccccc1)C(=O)O (stereo in doubt; 3a-B) |  |  |  | 11 | 12 | 12 |  |  | No. of mice (Mus musculus [34]): 8; Paw swelling (Mus musculus [11]): 100%
CC(CC(=O)[C@H](CC(=O)O)NC(=O)C(CCCCN)NC(=O)[C@@H](N)CCCN=C(N)N)C(=O)NC(Cc1ccccc1)C(=O)O (stereo in doubt; 3e-A) |  |  |  | 9 | 12 | 11 |  | 5 | Paw swelling (Mus musculus [11]; 1 mg/kg): 88% and 57% and 73% and 75%
CC(CC(=O)[C@H](CC(=O)O)NC(=O)C(CCCCN)NC(=O)[C@@H](N)CCCN=C(N)N)C(=O)NC(Cc1ccccc1)C(=O)O (stereo in doubt; 3e-B) |  |  |  | 11 |  | 10 |  | 10 | Paw swelling (Mus musculus [11]; 1 mg/kg): 100% and 68% and 77%
